Reference: the EternaBench riboswitch data

Tested on: MS2 coat protein
Test: apparent Kd, MS2 coat protein; higher = weaker binding; RNA-MaP array; FMN 200 µM where present
Outline: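 In 100 mM Tris-HCl pH 7.5, 80 mM KCl, 4 mM MgCl2, BSA, DTT, yeast tRNA and Tween-20, SNAP-549-labelled MS2 coat protein was titrated from 0.7 or 1.5 nM, doubling to 3 µM, over designs transcribed by stalled E. coli RNA polymerase on Illumina sequencing-chip clusters. This was done first without ligand, then with ligand held constant. After green signal was normalised to red-channel RNA signal and control-cluster median Fmax, the apparent Kd was taken as the median of filtered per-cluster binding-curve fits.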

[1] = designed as: ON switch for flavin mononucleotide, no ligand
[2] = ligand present: flavin mononucleotide, designed as: ON switch for flavin mononucleotide
[3] = designed as: OFF switch for flavin mononucleotide, no ligand
[4] = ligand present: flavin mononucleotide, designed as: OFF switch for flavin mononucleotide

Sequence	apparent Kd [1] [nM]	apparent Kd [2] [nM]	apparent Kd [3] [nM]	apparent Kd [4] [nM]
ACGCAGCUAGGUGAGGAUAUCGGUGGUAAAACAUGAGGAUCACCCAUGUCCGAAGCUCGGACUUCCGAGAAGGCGCCCGGCUGCA	122	15.7	–	–
CGCAACUCAGAUCUUUUGAACAUGAGGAUCACCCAUGUAUUGAGAAGGAGGAAGAAGAGAGAUUCCUAGGAUAUCAGAGUUGCG	–	–	5.95	5.81
GUUAGUUAAGGAUAUACAGGGAGCUGCGGCGUCUCGCCGCAACAUGAGGAUCACCCAUGUAGAAGGUAGCCGUU	–	–	76.4	121
CUCGCGUUAGGAUAUGCUAGCUGAGAAUAAUCUGCAGCGGUGCAGAAGGAACAUGAGGAUCACCCAUGUAGGGA	–	–	278	43.6
AAUAUAAGAGCUGGACUCAAAAGAACAUGAGGAUCACCCAUGUAGGAUAUCAGCACGAUAAGUGCUGAGAAGGACAACCAGCUC	–	–	14.4	15.2
CGGUACUUAGGAUAUACAUGAGGAUCACCCAUGUAGAAAUGGUGGGUGCCGUCCUGUGGUAGAAGGAAGAAUCG	–	–	28.5	50.2
GCGAUUAAGUAGAAGGUACGUUAUAAGACAAUGUAAGGAUAUACUGACAUGAGGAUCACCCAUGUAAAAUUAGUUUACUGUCGC	7.34	6.44	–	–
CGCUCAAUUACUUUGAAUAGAAUCAGAAGGCGUUACAUGAGGAUCACCCAUGUUAUGAUGUGUAACGAGGAUAUGAAUUGAGCG	–	–	38.2	208
CGGGAGUCAGGAUAUACGGUCAUGUCGCCAGAUGUCAUGGUACAUGAGGAUCACCCAUGUAGAAGGGAGGAGAU	–	–	75.7	136
AAAAAAAAAGUAGAGGAUAUCCGAGUGGUAACAUGAGGAUCACCCAUGUGAAGAAAGGAACAUGAGGAGAAGGCUACAAAAAAAAA	46.6	16.6	–	–
GCCCGAACCACAGGAUAUCCCAAUGUUUUACAGGGAGAAGGGUGAGAGUAUGACAUGAGGAUCACCCAUGUUGUUCGGGUGGAA	709	227	–	–
GGGCCACAUGAGGAUCACCCAUGUAAACCCGUGCUCAGGGCACAGGAUAUGGGCCUGGAUUAGGCCCAGAAGGGUGGUCUGGCC	29.4	10.6	–	–
AUCAUUCGUGUAGGAUAUGCGUGGCGAAGCUAUGCAGAAGGACAUGAGGAUCACCCAUGUCUUUCUCGAGCUGUAGCUCGAGGA	–	–	21.3	92.2
GCCUCAUAGUAGAAGGGACUUAGGCAGUUAAGCAUCAUGUCCAAUUAACAUGAGGAUCACCCAUGUCAGGAUAUACUAAGAGGC	–	–	8.03	25.1
AUAUAGAUGGUCAGGAUAUGCUAGUGGUAACAGUAGCAGAAGGGACAUGAGGAUCACCCAUGUAGAUACUGCUC	–	–	18	32.2
AAUAUAAGAGCUGGUACUCAAAGAACAUGAGGAUCACCCAUGUAGGAUAUCAGCACGAUAAGUGCUGAGAAGGACAUCCAGCUC	–	–	15.8	15.9
CCACCCUGAGGAUAUCCACCCUCAUACAUGAGGAUCACCCAUGUUCAUCCCUGAGUACCCGGAGAAGGCAGAUUUC	–	–	87.7	57.9
CCGAAUGUCACAGGAUAUGGUCCGGGCACGCGACCAGAAGGGUGAUCUCACAUGAGGAUCACCCAUGUGCAGGCGUAAGGCUGC	28.4	193	–	–
CUUUUGUGAGGAUAUCAGUAGUUAAAUAAUAAAAUUACUACUGAGAAGGCACAUGAGGAUCACCCAUGUUCCUC	–	–	36.4	201
UCUGCAUAGUCAGGAUAUGCAAAGUAAUGUAUGGAAACAUACAUUACAACAUGAGGAUCACCCAUGUAGAAGGGACUGUGCAGA	–	–	14	13
UUGAGGCACCAGAAGGACAUGAGGAUCACCCAUGUAGGAUAUGGGCAAGCCGACGUGCGCAGAUUGCUUAGUUGGGUAUCUUCU	43.2	10.4	–	–
CGUUUGUGGCAACUAUCCUCACAUGAGGAUCACCCAUGUAGGGAGGAUAUGCAUUUAAAGAAGUGGCAGAAGGCCCUACACGAA	–	–	101	89.5
AUACAUGAGGAUCACCCAUGUUACUGGGUCUAUAUAGAACGUAGAAGGAUGUUUAUACACAUAACAUAGGAUAUACAAUAUUGU	–	–	–	30.9
UCCGACCUAGGAUAUACCUGGGCCGCCUCGUGUUAUCACCUACAUGAGGAUCACCCAUGUAGAAGGAGGACGGU	–	–	46.7	64.1
CCAUGGCUGUAAGGAUAUGUCUGACAAAGUCAGACAGAAGGUACAUGAGGAUCACCCAUGUGAAGAAAACCACAUUUGCCAUGG	–	–	6.68	8.41
GGUGCGUUUGUGAGGAUAUGCUGGUCCUUGGUUCGGCAGAAGGCACAUGAGGAUCACCCAUGUGGUGUCGUGCC	–	–	35.1	77.5
CAAUUGGCACAGAAGGGUGACAUGAGGAUCACCCAUGUAGCGUGGCAUUCAGGAGGAGCCACGCCACAGGAUAUGUGCGGGCAC	107	155	–	–
CCGCAUAUGCAGGAUAUCGUAUCGGAAACGAUACGAGAAGGGUAAACAUGAGGAUCACCCAUGUUCCUUAACGG	–	–	18	16.5

Sequence	apparent Kd [1] [nM]	apparent Kd [2] [nM]	apparent Kd [3] [nM]	apparent Kd [4] [nM]
CGCCGCACCAGCCGGCGGCAGGGUCAGGAUAUACAUGAGGAUCACCCAUGUGAACGGUGCCCAAUGUAGAAGGGACGAAGAGAC	–	–	20.5	32.6
AAAUAAACUACCAUAAUAUCCUCACAUGAGGAUCACCCAUGUCAGGAUAUUUGUCCUAAAAGGACAGAGAAGGGACGUGGUAGA	–	–	5.43	11.1
CGUAGGAUCCAGAAGGCAUGAACAUGAGGAUCACCCAUGUGAAAACACAUGAGGAUAUGGAUCCUACGAAAAGUGCGAAAGCAC	5.4	4.66	–	–
AUUUAAAUGUCAGGAUAUGUUAGUUUAUACUUAGUAGAAGGGAUAAUUAUACUCAAGUACAUGAGGAUCACCCAUGUUAAAUCA	21	18.5	–	–
ACAUGAGGAUCACCCAUGUAUUACAUGGUUAAGUUUAUUAACAGAAGGCGAAAUUACCACUUUUUCGAGGAUAUGUUUUCUAUA	–	–	45.1	58.4
UGUCGGAGCAGAGGAUAUUACAUGAGGAUCACCCAUGUAUGAACCAAUAGCUGGAAACAGCAAUGUAAGAAGGCUGCUCCUACA	–	–	12.5	147
AAUAAACUCACAGGAUAUAGCAGAGGUCGCGUGUACUUACAGGCGACGAGGCUAGAAGGGUGACCACAUGAGGAUCACCCAUGU	1010	113	–	–
AAAAGGUUAGGAUAUGCCCGCCGGGUGGGAAGGCCGGGUGGGUAGAAGGGACAUGAGGAUCACCCAUGUAUAAA	–	–	47	19.9
AAACCACAUGAGGAUCACCCAUGUCAUAACCGUAGGGAGAAGAGAAGGGUGAGGGUGUAGCCUGCACAGGAUAUCUAGUGCCUC	228	174	–	–
AUAUCUCUGUAAGGAUAUAGAUGGUGUACGCCUCCGACAUGAGGAUCACCCAUGUUAUAUUUUGUCUAGAAGGUACAGUGUCGG	389	222	–	–
UUACCUUAUGAGAAGGCGAUCAUGAAACAUGAUCGAGGAUAUCAUGUAAACAUGAGGAUCACCCAUGUAUGGGUAUUAUGGUAG	133	32.5	–	–
AUCAUGAGAGGAUAUACAUGAGGAUCACCCAUGUGGUAAACACCAUGAGCUCAAUUACGUAGAAGGCUCAUUUG	–	–	26.4	45.6
UGGUCAUCAUCAGGAUAUUAACAUGGGCUACAUUAAGAAGGGAUAGUGAGAUACGAACUGAACGCACAUGAGGAUCACCCAUGU	39.6	26.5	–	–
CUGAUGUGAGGAUAUCGGGCUACAGCCAGGCUGCUAGCAUACGAGAAGGCACAUGAGGAUCACCCAUGUGAGAA	–	–	48.3	49.1
UGUCGGAGCAGAGGAUAUUACAUGAGGAUCACCCAUGUAUGAACCAAUAGCUGGAAACAGCAGUGUAAGAAGGCUGCUCCGACA	–	–	12.5	143
AUCAGUCCGUAGAAGGGUGACAUGAGGAUCACCCAUGUGCCGUGUGCAUUUAUGCCUCCACGGCCACAGGAUAUACGGAGUCGA	89	22.6	–	–
AAAGUAGGAGGAUAUACAUAGAUACAGAUACAUGUAGACGUACAUGAGGAUCACCCAUGUAGAAGGCCUAUGUA	–	–	65.9	212
AUAAACCAAGGAUAUACAUGAGGAUCACCCAUGUUCCCUUGAACCCAGGGUAUGCAAUGUAGAAGGUGGGAAAC	–	–	20	29.5
UCUAAUUAGUGAGGAUAUACAUAAUUUAUUACUGUAGAAGGCACAAACCUCAAGACAUGAGGAUCACCCAUGUGGUAUUUAGAU	–	–	158	362
GGGAUAAGGCAGAAGGACAUGAGGAUCACCCAUGUAGGAUAUGCCUACAUCCGCAUCUUAGGUCUCGCUCUGUCGCGACCCUCU	8.99	5.29	–	–
CAUAGUAAUUAGGAUAUCUGCCGGCUGAACCGAGGAGAAGGGAUUACAUGAGGAUCACCCAUGUGGUCCUAAGA	–	–	17	18.7
CAGUACUGAGGAUAUACAUGAGGAUCACCCAUGUGGUUAAGCUAGGAAACUAGCAAAUGUAGAAGGCAGUACUG	–	–	240	85.1
AAGCGAGGGACAGGAUAUGCGGCGAAACUCGCCGCAGAAGGGUCGACAUGAGGAUCACCCAUGUCCUUACGCUCCACGUAGUGG	107	455	–	–
GUCCCGAGGGAGAAGGGCUAGAAGGUCCAGCUUAUGUGUGUUGCAACAUGAGGAUCACCCAUGUAGCAGGAUAUCCCUUGUACA	–	–	18.1	39.6
AAAGCUCAGAUAGGAUAUAUAGGAUAACUUAAGACCUAACAUGAGGAUCACCCAUGUGAUUAUUCGUAGAAGGAUCAUUGAACC	195	209	–	–
AAAAAACAUGAGGAUCACCCAUGUCUUUUGACAUGAGGAUAUGUACAGACUUCGGUCUGUACAGAAGGCAUGUCUU	41.4	17.1	–	–
AAUAAACAUGAGGAUCACCCAUGUAAGGAUAUGCGAACAAUAAGAAGACAAUAAUAAAGCAGAAGGUACAAGAG	–	–	78.1	96.2
